# Assay results from ChEMBL document CHEMBL2146409, “Phenethyl nicotinamides, a novel class of Na(V)1.7 channel blockers: structure and activity relationship” (Bioorg Med Chem Lett, 2012).
# Experiments:
# [1] = system: Liver microsomes; experiment: Metabolic stability in human liver microsomes by glutathione trapping assay; format: ADME, Microsome
# [2] = Clearance in rat at 3 umol/kg, iv; format: ADME, organism-based; settings: in vivo
# How it was run: (§1)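 Fasted male Sprague-Dawley rats given a single intravenous dose of 3 μmol/kg. Three animals per administration per compound; plasma PK parameters derived.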
# [3] = system: Liver microsomes; experiment: Intrinsic clearance in human liver microsomes; format: ADME, Microsome
# [4] = Half life in rat at 3 umol/kg, iv; format: ADME, organism-based; settings: in vivo; how it was run: as §1
# [5] = Tmax in rat at 10 umol/kg, po; format: ADME, organism-based; settings: in vivo
# How it was run: (§2)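 Fasted male Sprague-Dawley rats dosed per orally at 10 µmol/kg. Three animals per administration per compound; plasma exposure and PK parameters derived.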
# [6] = Cmax in rat at 10 umol/kg, po; format: ADME, organism-based; parameters: dose 10 umol/kg, route oral; settings: in vivo; how it was run: as §2
# [7] = Volume of distribution at steady state in rat at 3 umol/kg, iv; format: ADME, organism-based; settings: in vivo, read-out: Vdss; how it was run: as §1
# [8] = Oral bioavailability in rat at 10 umol/kg; format: ADME, organism-based; settings: in vivo; how it was run: as §2
# [9] = system: Liver microsomes; experiment: Intrinsic clearance in rat liver microsomes; format: ADME, Microsome
# [10] = Half life in rat at 10 umol/kg, po; format: ADME, organism-based; settings: in vivo; how it was run: as §2
# [11] = system: Rattus norvegicus; experiment: Dose normalized AUC in rat at 3 umol/kg, iv; format: ADME, organism-based; settings: in vivo; how it was run: as §1
# [12] = system: Rattus norvegicus; experiment: Dose normalised AUC in rat at 10 umol/kg, po; format: ADME, organism-based; settings: in vivo; how it was run: as §2
# [13] = Oral bioavailability in rat in presence of 1-aminobenzotriazole; settings: in vivo
Structure (SMILES),Stability [1],CLH [3],CLH [9],also measured
COc1cnc(-c2ccccc2C(F)(F)CNC(=O)c2ccc(COCC(F)(F)F)nc2)cn1,Stable,< 10 µL/min/µg,16 µL/min/µg,clearance [2]: 11 mL/min/kg; half-life [4]: 1.2 h; Tmax [5]: 0.33 h; Cmax [6]: 1400 nM; Vd [7]: 0.72 L/kg; bioavailability [8]: 27%; half-life [10]: 2.8 h; AUC/dose [11]: 1.5 kg·h/L; AUC/dose [12]: 0.41 kg·h/L
COc1cnc(-c2ccc(Cl)cc2CCNC(=O)c2ccc(COCC(F)(F)F)nc2)cn1,–,72 µL/min/µg,–,–
COc1ncc(-c2cccc(Cl)c2CCNC(=O)c2ccc(OCCC(F)(F)F)nc2)cn1,Unstable,17 µL/min/µg,< 10 µL/min/µg,–
COc1ncc(-c2cccnc2CCNC(=O)c2ccc(OCCC(F)(F)F)nc2)cn1,Stable,< 10 µL/min/µg,< 10 µL/min/µg,–
Cc1cnc(-c2c(F)ccc(F)c2CCNC(=O)c2ccc(COCC(F)(F)F)nc2)cn1,Stable,21 µL/min/µg,< 10 µL/min/µg,clearance [2]: 24.6 mL/min/kg; bioavailability [13]: 40%; half-life [4]: 5.9 h; Tmax [5]: 0.5 h; Cmax [6]: 250 nM; Vd [7]: 1.74 L/kg; bioavailability [8]: 7%; half-life [10]: 2.3 h; AUC/dose [11]: 0.68 kg·h/L; AUC/dose [12]: 0.05 kg·h/L
COc1ncc(-c2cccc(F)c2CCNC(=O)c2ccc(OCCC(F)(F)F)nc2)cn1,Unstable,< 10 µL/min/µg,13 µL/min/µg,–
COc1ncc(-c2cc(C)cnc2CCNC(=O)c2ccc(COCC(F)(F)F)nc2)cn1,–,< 10 µL/min/µg,< 10 µL/min/µg,–
COc1ncc(-c2cccnc2C(C)CNC(=O)c2ccc(OCCC(F)(F)F)nc2)cn1 (stereo unspecified),–,< 10 µL/min/µg,< 10 µL/min/µg,–
COc1cnc(-c2ccccc2CCNC(=O)c2ccc(OCCC(F)(F)F)nc2)cn1,Unstable,124 µL/min/µg,129 µL/min/µg,–
O=C(NCCc1ccccc1-c1cccnc1)c1ccc(OCCC(F)(F)F)nc1,Unstable,160 µL/min/µg,> 500 µL/min/µg,–
COc1ncc(-c2cccc(OC(F)F)c2CCNC(=O)c2ccc(OCCC(F)(F)F)nc2)cn1,–,< 10 µL/min/µg,190 µL/min/µg,–
O=C(NCCc1ccccc1-c1ccc(CO)nc1)c1ccc(OCCC(F)(F)F)nc1,–,10 µL/min/µg,130 µL/min/µg,–
Cc1ncc(-c2ccccc2CCNC(=O)c2ccc(OCCOCC(F)(F)F)nc2)cn1,–,23 µL/min/µg,< 10 µL/min/µg,–
COc1cnc(-c2c(OC)ccc(F)c2CCNC(=O)c2ccc(COCC(F)(F)F)nc2)cn1,–,46 µL/min/µg,67 µL/min/µg,–
Cc1ncc(-c2ccccc2CCNC(=O)c2ccc(C(=O)NCCCC(F)(F)F)nc2)cn1,Unstable,11 µL/min/µg,< 10 µL/min/µg,–
COc1ncc(-c2cccc3c2C[C@H](NC(=O)c2ccc(OCCC(F)(F)F)nc2)CO3)cn1,Stable,–,–,clearance [2]: 14 mL/min/kg; half-life [4]: 6.4 h; Tmax [5]: 4.8 h; Cmax [6]: 230 nM; Vd [7]: 7.2 L/kg; bioavailability [8]: 26%; half-life [10]: 7.6 h; AUC/dose [11]: 1.2 kg·h/L; AUC/dose [12]: 0.32 kg·h/L
COc1ncc(-c2c(C)ccc(F)c2CCNC(=O)c2ccc(OCCC(F)(F)F)nc2)cn1,–,100 µL/min/µg,230 µL/min/µg,–

Structure (SMILES),Stability [1],CLH [3],CLH [9],also measured
COc1ncc(-c2cccc(C)c2CCNC(=O)c2ccc(OCCC(F)(F)F)nc2)cn1,Stable,65 µL/min/µg,32 µL/min/µg,clearance [2]: 50 mL/min/kg; half-life [4]: 0.98 h; Tmax [5]: 0.25 h; Cmax [6]: 20 nM; Vd [7]: 2.4 L/kg; bioavailability [8]: 0.6%; half-life [10]: 2.4 h; AUC/dose [11]: 0.33 kg·h/L; AUC/dose [12]: 0.002 kg·h/L
COc1ncc(-c2ccccc2CCNC(=O)c2ccc(OCCC(F)(F)F)nc2)cn1,–,17 µL/min/µg,> 500 µL/min/µg,–
COc1ncc(-c2ccc(C)nc2CCNC(=O)c2ccc(OCCC(F)(F)F)nc2)cn1,Stable,< 10 µL/min/µg,< 10 µL/min/µg,–
COc1ccc(CCNC(=O)c2ccc(OCCC(F)(F)F)nc2)c(-c2cnc(OC)nc2)c1,–,40 µL/min/µg,150 µL/min/µg,–
COc1cnc(-c2c(C)ccc(F)c2CCNC(=O)c2ccc(COCC(F)(F)F)nc2)cn1,Unstable,61 µL/min/µg,88 µL/min/µg,clearance [2]: 19 mL/min/kg; half-life [4]: 0.9 h; Tmax [5]: 1.5 h; Cmax [6]: 530 nM; Vd [7]: 1.5 L/kg; bioavailability [8]: 4%; half-life [10]: 3.6 h; AUC/dose [11]: 0.91 kg·h/L; AUC/dose [12]: 0.03 kg·h/L
COc1cnc(-c2c(F)ccc(F)c2CCNC(=O)c2ccc(COCC(F)(F)F)nc2)cn1,Stable,44 µL/min/µg,45 µL/min/µg,clearance [2]: 13 mL/min/kg; half-life [4]: 0.9 h; Tmax [5]: 0.67 h; Cmax [6]: 160 nM; Vd [7]: 0.85 L/kg; bioavailability [8]: 5%; half-life [10]: 3 h; AUC/dose [11]: 1.3 kg·h/L; AUC/dose [12]: 0.06 kg·h/L
Cc1ncc(-c2ccccc2CCNC(=O)c2ccc(CNCCC(F)(F)F)nc2)cn1,–,15 µL/min/µg,< 10 µL/min/µg,–
COc1ncc(-c2cccc(OC)c2CCNC(=O)c2ccc(OCCC(F)(F)F)nc2)cn1,–,45 µL/min/µg,17 µL/min/µg,–
Cc1ncc(-c2ccccc2CCNC(=O)c2ccc(OCCC(F)(F)F)nc2)cn1,Unstable,11 µL/min/µg,> 500 µL/min/µg,–
COc1ncc(-c2cccnc2C(F)(F)CNC(=O)c2ccc(OCCC(F)(F)F)nc2)cn1,–,< 10 µL/min/µg,< 10 µL/min/µg,–
O=C(NCCc1ccccc1-c1cnc(OC(F)F)cn1)c1ccc(OCCC(F)(F)F)nc1,–,210 µL/min/µg,270 µL/min/µg,–
COc1ncc(-c2c(C)ccc(F)c2CCNC(=O)c2ccc(OCC(F)(F)F)nc2)cn1,Stable,74 µL/min/µg,35 µL/min/µg,–
COc1ncc(-c2ccccc2C(F)(F)CNC(=O)c2ccc(COCC(F)(F)F)nc2)cn1,Stable,< 10 µL/min/µg,13 µL/min/µg,clearance [2]: 23 mL/min/kg; half-life [4]: 2 h; Tmax [5]: 0.75 h; Cmax [6]: 840 nM; Vd [7]: 1.4 L/kg; bioavailability [8]: 34%; half-life [10]: 2.4 h; AUC/dose [11]: 0.71 kg·h/L; AUC/dose [12]: 0.24 kg·h/L
COc1ncc(-c2cccc(C#N)c2CCNC(=O)c2ccc(OCCC(F)(F)F)nc2)cn1,Stable,< 10 µL/min/µg,24 µL/min/µg,–
Cc1ncc(-c2ccccc2CCNC(=O)c2ccc(COCC(F)(F)F)nc2)cn1,Unstable,< 10 µL/min/µg,< 10 µL/min/µg,–
COc1cnc(-c2cccc(F)c2C(F)(F)CNC(=O)c2ccc(COCC(F)(F)F)nc2)cn1,Stable,< 10 µL/min/µg,24 µL/min/µg,–
